# According to PubChem BioAssay AID624306 (The Scripps Research Institute Molecular Screening Center, 2012):
# Calls of active or inactive are those of the source.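 The calls were made as follows: active = inhibition of insulin-degrading enzyme persists after dilution, judged irreversible; inactive = inhibition lost or reduced after dilution, judged reversible.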
# Target: Insulin-degrading enzyme (Homo sapiens) (UniProt P14735)
# Experiment: dilution reversibility, CF mutant IDE inhibitors – biochemical, cysteine-free mutant, FRET1 fluorogenic peptide, mechanism study for IDE inhibitor project, late-stage follow-up (AID 624306)
# Conditions: recombinant cysteine-free IDE, FRET1 fluorescence
# Outline: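 Assay system – mutant insulin-degrading enzyme (IDE) · Signal – kinetic fluorescence, 335 nm excitation, 385 nm emission · Doses – top compound dose 100 µM · Timing – kinetic reads every 2 min over 2 h, room temperature · Benchmarks – vehicle wells as high control, enzyme-free wells as low · Repeats – triplicate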
# Chain of Insulin-degrading enzyme (Homo sapiens) (P14735 whole entry, looked up): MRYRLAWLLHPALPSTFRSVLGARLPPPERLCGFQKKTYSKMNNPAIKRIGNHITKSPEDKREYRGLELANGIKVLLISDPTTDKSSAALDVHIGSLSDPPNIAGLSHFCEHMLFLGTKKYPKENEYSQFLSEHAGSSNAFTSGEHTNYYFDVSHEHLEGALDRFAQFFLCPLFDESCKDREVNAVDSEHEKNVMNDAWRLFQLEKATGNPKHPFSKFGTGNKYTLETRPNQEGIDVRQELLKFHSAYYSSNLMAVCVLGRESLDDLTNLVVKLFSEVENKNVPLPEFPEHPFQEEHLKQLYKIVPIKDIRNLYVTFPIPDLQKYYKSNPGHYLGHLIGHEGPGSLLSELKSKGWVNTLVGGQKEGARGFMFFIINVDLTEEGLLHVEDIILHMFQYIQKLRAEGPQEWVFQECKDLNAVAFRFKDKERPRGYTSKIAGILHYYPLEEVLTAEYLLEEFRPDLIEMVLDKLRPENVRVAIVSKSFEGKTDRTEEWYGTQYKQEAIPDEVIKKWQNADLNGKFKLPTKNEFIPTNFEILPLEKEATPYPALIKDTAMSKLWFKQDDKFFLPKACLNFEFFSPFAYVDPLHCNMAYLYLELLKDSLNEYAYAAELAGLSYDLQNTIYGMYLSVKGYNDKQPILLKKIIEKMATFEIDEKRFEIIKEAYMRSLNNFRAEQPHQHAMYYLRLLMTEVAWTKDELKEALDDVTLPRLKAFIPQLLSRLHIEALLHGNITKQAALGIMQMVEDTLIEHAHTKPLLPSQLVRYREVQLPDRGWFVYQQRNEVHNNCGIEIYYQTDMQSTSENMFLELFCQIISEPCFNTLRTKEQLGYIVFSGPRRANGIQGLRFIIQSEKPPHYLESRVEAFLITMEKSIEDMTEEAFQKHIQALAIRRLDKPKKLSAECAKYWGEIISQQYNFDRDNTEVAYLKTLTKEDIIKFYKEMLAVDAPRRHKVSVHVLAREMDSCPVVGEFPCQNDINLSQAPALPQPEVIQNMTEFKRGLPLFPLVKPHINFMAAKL
row,Compound,outcome
1,O=C(O)c1ccccc1NS(=O)(=O)c1cccc(-n2sc3ccccc3c2=O)c1,active
2,O=c1c2ccccc2sn1-c1cc(S(=O)(=O)N2CCOCC2)ccc1N1CCOCC1,active
3,Clc1cccc(-c2nnc(SCc3nc4ccccc4[nH]3)n2Cc2ccco2)c1,inactive
4,Cc1cccc(-c2nnc(SCc3nc4ccccc4[nH]3)n2Cc2ccco2)c1,inactive
5,COc1cc(/C=C2\SC(=S)N(NC(C)=O)C2=O)ccc1OC(=O)c1ccco1,inactive
6,COc1cccc(-c2nnc(SCc3nc4ccccc4[nH]3)n2Cc2ccco2)c1,inactive
7,O=C(Nc1cccc(C(F)(F)F)c1)c1csc(-c2ccncc2)n1,inactive
8,COc1ccc(C(=O)N2CCN(C(=O)C3COc4ccccc4O3)CC2)cc1OC (stereo not given),inactive
9,Cc1c(CCC(=O)NCCCn2ccnc2)c(=O)oc2cc3oc4c(c3cc12)CCCC4,inactive
10,Cn1c(=O)c(C(=O)CN2CCCc3ccccc32)c(N)n(Cc2ccccc2)c1=O,inactive
